Assay [1] concerns the target Cholesterol side-chain cleavage enzyme, mitochondrial (Bos taurus) (UniProt P00189). The experiment in a line: Inhibition of cholesterol side chain cleavage cytochrome P450.
The target of assay [2] is T1, Lanosterol 14-alpha demethylase (Rattus norvegicus, UniProt Q64654).
T1 sequence (Q64654 whole entry): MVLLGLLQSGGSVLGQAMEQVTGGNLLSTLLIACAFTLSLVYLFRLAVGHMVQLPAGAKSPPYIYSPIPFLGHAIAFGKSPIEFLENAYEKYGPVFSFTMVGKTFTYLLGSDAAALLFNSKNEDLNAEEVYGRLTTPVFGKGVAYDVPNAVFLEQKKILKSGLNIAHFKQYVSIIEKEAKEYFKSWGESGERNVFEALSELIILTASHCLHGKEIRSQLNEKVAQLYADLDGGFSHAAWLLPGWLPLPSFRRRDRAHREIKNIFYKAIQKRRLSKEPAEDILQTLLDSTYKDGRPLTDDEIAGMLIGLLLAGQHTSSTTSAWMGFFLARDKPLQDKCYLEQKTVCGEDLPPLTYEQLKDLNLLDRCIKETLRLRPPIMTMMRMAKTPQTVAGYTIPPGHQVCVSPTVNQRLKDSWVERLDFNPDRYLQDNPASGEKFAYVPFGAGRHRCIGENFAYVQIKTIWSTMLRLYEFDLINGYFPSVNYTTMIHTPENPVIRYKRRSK
The experiment in a line: Inhibition of lanosterol 14 alpha-demethylase cytochrome P450 51A. In a few lines:
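Liver microsomes from cholestyramine-treated male rats. Buffer was potassium phosphate pH 7.0 with DTT, EDTA, MgCl2, 0.005% Tween-20, 20% glycerol, 5 mM glucose 6-phosphate and G6P dehydrogenase. […] Reaction was started with NADPH, run 30 min at 37 °C and stopped with TCA. Tritiated water-soluble products were separated on Bond-Elut and counted by scintillation in duplicate.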

Assay [3] is described as follows: Inhibition of cytochrome P450 progesterone 16-alpha hydroxylase. The assay is classed as ADME, Rattus norvegicus.
The target in another assay is Cytochrome P450 2A2 (Rattus norvegicus, UniProt P15149). The experiment in a line: Inhibition of cytochrome P450 progesterone 15-alpha hydroxylase. The assay is classed as ADME.
Cytochrome P450 2A2, sequence (P15149 whole entry): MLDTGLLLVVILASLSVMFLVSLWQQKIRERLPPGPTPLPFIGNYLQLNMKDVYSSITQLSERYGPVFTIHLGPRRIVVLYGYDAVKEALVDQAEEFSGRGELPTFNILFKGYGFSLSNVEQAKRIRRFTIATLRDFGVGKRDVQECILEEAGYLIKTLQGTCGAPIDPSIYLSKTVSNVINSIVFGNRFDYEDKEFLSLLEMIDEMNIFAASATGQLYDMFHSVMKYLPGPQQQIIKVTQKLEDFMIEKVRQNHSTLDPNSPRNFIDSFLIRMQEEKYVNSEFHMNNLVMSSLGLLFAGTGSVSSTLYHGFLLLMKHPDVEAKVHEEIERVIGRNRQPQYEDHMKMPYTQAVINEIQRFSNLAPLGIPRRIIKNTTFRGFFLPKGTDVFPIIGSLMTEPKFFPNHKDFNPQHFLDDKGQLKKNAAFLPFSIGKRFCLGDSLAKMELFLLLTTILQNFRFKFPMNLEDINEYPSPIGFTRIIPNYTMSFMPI
Assay [4] in a line: Inhibition of Steroid 17-alpha-hydroxylase/17,20 lyase cytochrome P450 17A1. Details: species or system Sus scrofa.
Assay [5] is described as follows: Inhibition of lauric acid hydroxylase cytochrome P450 4A. Set-up: species or system Rattus norvegicus. In outline: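 Microsomal protein (0.05 mg/mL) with [14C]lauric acid (10 nmol, 6 mCi/mmol), potassium phosphate pH 7.4, MgCl2, EDTA, glucose 6-phosphate, glucose-6-phosphate dehydrogenase (2 units) and NADPH, in 1 mL. Ran 10 min at 37 °C and was stopped with CH2Cl2. Products were resolved by reverse-phase HPLC on a MeCN gradient with radioflow detection.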

Cholesterol side-chain cleavage enzyme, mitochondrial (Bos taurus), sequence (P00189 whole entry, looked up): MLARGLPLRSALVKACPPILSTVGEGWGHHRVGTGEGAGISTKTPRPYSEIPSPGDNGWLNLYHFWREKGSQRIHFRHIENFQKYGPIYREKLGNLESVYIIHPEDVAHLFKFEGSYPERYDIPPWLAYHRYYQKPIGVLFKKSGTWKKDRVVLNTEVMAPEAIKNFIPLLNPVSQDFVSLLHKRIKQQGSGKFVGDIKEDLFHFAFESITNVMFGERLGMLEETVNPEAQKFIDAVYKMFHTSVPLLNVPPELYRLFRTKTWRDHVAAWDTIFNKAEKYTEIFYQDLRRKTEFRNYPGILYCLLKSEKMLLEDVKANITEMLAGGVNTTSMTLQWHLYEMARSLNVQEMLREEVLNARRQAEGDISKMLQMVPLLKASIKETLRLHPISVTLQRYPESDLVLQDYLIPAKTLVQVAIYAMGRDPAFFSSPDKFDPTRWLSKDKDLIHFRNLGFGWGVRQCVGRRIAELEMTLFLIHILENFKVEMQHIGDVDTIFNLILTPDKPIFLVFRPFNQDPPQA

`CC(=O)N1CCN(c2ccc(OCC3COC(Cn4ccnc4)(c4ccc(Cl)cc4Cl)O3)cc2)CC1` (stereo in doubt; 2) [KETOCONAZOLE]: the IC50 (as a rule, the midpoint of a concentration-inhibition curve) came out at 1240 nM in assay [1]; 47 nM in assay [2]; 83900 nM in assay [3]; 543 nM against Cytochrome P450 2A2; 50 nM in assay [4].
With `CC(=O)N1CCN(c2ccc(OC[C@H]3CO[C@@](Cn4ccnc4)(c4ccc(Cl)cc4Cl)O3)cc2)CC1`, the IC50 in assay [1] was 2950 nM; in assay [2] it was 1600 nM; in assay [3], 37900 nM; on Cytochrome P450 2A2, 1080 nM; in assay [4] it was 589 nM; in assay [5] it was more than 100000 nM.
On to `CC(=O)N1CCN(c2ccc(OC[C@@H]3CO[C@](Cn4ccnc4)(c4ccc(Cl)cc4Cl)O3)cc2)CC1`, for which the IC50 was 3920 nM in assay [1]; 1370 nM in assay [2]; 32300 nM in assay [3]; 728 nM against Cytochrome P450 2A2; more than 100000 nM in assay [5].
As to `CC(=O)N1CCN(c2ccc(OCC3COC(Cn4ccnc4)(c4ccc(Cl)cc4Cl)O3)cc2)CC1` (stereo in doubt; 4) [KETOCONAZOLE], the IC50 was 5400 nM in assay [1]; 119 nM in assay [2]; 69300 nM in assay [3]; 369 nM on Cytochrome P450 2A2; 2380 nM in assay [4]; more than 100000 nM in assay [5].

These data come from ChEMBL document CHEMBL1125500 (J Med Chem, 1992).
